Measured values: ChEMBL document CHEMBL1909541, “Hantzsch reaction: synthesis and characterization of some new 1,4-dihydropyridine derivatives as potent antimicrobial and antioxidant agents” (Eur J Med Chem, 2011)

What was measured:
Format in all cases: functional
[1] = tested on: Candida albicans; assay: Antifungal activity against Candida albicans MTCC 3017 at 0.5 mg/mL after 72 hrs by agar-well diffusion method; conditions: MTCC 3017, 72 h, read-out: DIZ
Method in brief: (§1)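 Fungal spore suspensions made in normal saline were spread onto agar adjusted to pH 5.7, then dried 1 h at 37 °C. Wells were cut and loaded with test compounds in DMSO at different concentrations, with a DMSO control. Plates run in triplicate at 25 °C for 72 h. Read-out was inhibition zone diameter.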

[2] = tested on: Aspergillus flavus; assay: Antifungal activity against Aspergillus flavus MTCC 3306 at 0.25 mg/mL after 72 hrs by agar-well diffusion method; conditions: MTCC 3306, 72 h, read-out: DIZ; method in brief: as §1
[3] = tested on: Staphylococcus aureus; assay: Antibacterial activity against Staphylococcus aureus ATCC 25923 at 0.25 mg/mL after 24 hrs by agar-well diffusion method; conditions: ATCC 25923, 24 h, read-out: IZ
Method in brief: (§2)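 Well diffusion on Mueller-Hinton agar seeded with 24 h old cultures. Test compounds dissolved in DMSO at 1, 0.5 and 0.25 mg/mL. 6 mm wells were punched with a sterile cork borer, test solutions added, and plates incubated 24 h at 37 °C.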

[4] = tested on: Escherichia coli; assay: Antibacterial activity against Escherichia coli ATCC 25922 at 1 mg/mL after 24 hrs by agar-well diffusion method; conditions: ATCC 25922, 24 h, read-out: IZ; method in brief: as §2
[5] = Antifungal activity against Chrysosporium keratinophilum MTCC 2827 at 1 mg/mL after 72 hrs by agar-well diffusion method; method in brief: as §1
[6] = Antifungal activity against Chrysosporium keratinophilum MTCC 2827 at 0.25 mg/mL after 72 hrs by agar-well diffusion method; method in brief: as §1
[7] = tested on: Staphylococcus aureus; assay: Antibacterial activity against Staphylococcus aureus ATCC 25923 at 0.5 mg/mL after 24 hrs by agar-well diffusion method; conditions: ATCC 25923, 24 h, read-out: IZ; method in brief: as §2
[8] = tested on: Pseudomonas aeruginosa; assay: Antibacterial activity against Pseudomonas aeruginosa ATCC 27853 at 0.25 mg/mL after 24 hrs by agar-well diffusion method; conditions: ATCC 27853, 24 h, read-out: IZ; method in brief: as §2
[9] = tested on: Aspergillus flavus; assay: Antifungal activity against Aspergillus flavus MTCC 3306 at 1 mg/mL after 72 hrs by agar-well diffusion method; conditions: MTCC 3306, 72 h, read-out: DIZ; method in brief: as §1
[10] = tested on: Radical scavenging activity; assay: Antioxidant activity assessed as DPPH free radical scavenging activity at 100 uM after 30 mins
Method in brief: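 Sample brought to 1 mL with MeOH and mixed with 3 mL fresh 0.1 mM DPPH. Kept 30 min in the dark, then absorbance read at 517 nm. A DPPH control without sample was included. Scavenging (%) = [(Abs control − Abs sample)/Abs control] × 100.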

[11] = tested on: Staphylococcus aureus; assay: Antibacterial activity against Staphylococcus aureus ATCC 25923 at 1 mg/mL after 24 hrs by agar-well diffusion method; conditions: ATCC 25923, 24 h, read-out: IZ; method in brief: as §2
[12] = Antifungal activity against Chrysosporium keratinophilum MTCC 2827 at 0.5 mg/mL after 72 hrs by agar-well diffusion method; method in brief: as §1
[13] = tested on: Candida albicans; assay: Antifungal activity against Candida albicans MTCC 3017 at 1 mg/mL after 72 hrs by agar-well diffusion method; conditions: MTCC 3017, 72 h, read-out: DIZ; method in brief: as §1
[14] = tested on: Escherichia coli; assay: Antibacterial activity against Escherichia coli ATCC 25922 at 0.25 mg/mL after 24 hrs by agar-well diffusion method; conditions: ATCC 25922, 24 h, read-out: IZ; method in brief: as §2
[15] = tested on: Candida albicans; assay: Antifungal activity against Candida albicans MTCC 3017 at 0.25 mg/mL after 72 hrs by agar-well diffusion method; conditions: MTCC 3017, 72 h, read-out: DIZ; method in brief: as §1
[16] = tested on: Pseudomonas aeruginosa; assay: Antibacterial activity against Pseudomonas aeruginosa ATCC 27853 at 0.5 mg/mL after 24 hrs by agar-well diffusion method; conditions: ATCC 27853, 24 h, read-out: IZ; method in brief: as §2
[17] = tested on: Pseudomonas aeruginosa; assay: Antibacterial activity against Pseudomonas aeruginosa ATCC 27853 at 1 mg/mL after 24 hrs by agar-well diffusion method; conditions: ATCC 27853, 24 h, read-out: IZ; method in brief: as §2
[18] = tested on: Aspergillus flavus; assay: Antifungal activity against Aspergillus flavus MTCC 3306 at 0.5 mg/mL after 72 hrs by agar-well diffusion method; conditions: MTCC 3306, 72 h, read-out: DIZ; method in brief: as §1
[19] = tested on: Escherichia coli; assay: Antibacterial activity against Escherichia coli ATCC 25922 at 0.5 mg/mL after 24 hrs by agar-well diffusion method; conditions: ATCC 25922, 24 h, read-out: IZ; method in brief: as §2

Row | Structure (SMILES) | zone of inhibition at 500 µg/mL [1] [mm] | zone of inhibition at 250 µg/mL [2] [mm] | zone of inhibition at 250 µg/mL [3] [mm] | zone of inhibition at 1000 µg/mL [4] [mm] | inhibition zone (IZ) [5] [mm] | inhibition zone (IZ) [6] [mm] | zone of inhibition at 500 µg/mL [7] [mm] | zone of inhibition at 250 µg/mL [8] [mm] | zone of inhibition at 1000 µg/mL [9] [mm] | Activity [10] [%] | zone of inhibition at 1000 µg/mL [11] [mm] | inhibition zone (IZ) [12] [mm] | zone of inhibition at 1000 µg/mL [13] [mm] | zone of inhibition at 250 µg/mL [14] [mm] | zone of inhibition at 250 µg/mL [15] [mm] | zone of inhibition at 500 µg/mL [16] [mm] | zone of inhibition at 1000 µg/mL [17] [mm] | zone of inhibition at 500 µg/mL [18] [mm] | zone of inhibition at 500 µg/mL [19] [mm]
1 | COC(=O)C1=C(C)NC(C)=C(C(=O)OC)C1c1c[nH]nc1-c1ccc(Cl)cc1 | 1 | 1 | 3 | 10 | 5 | 2 | 6 | 4 | 6 | 29.4 | 8 | 4 | 3 | 5 | 0 | 7 | 9 | 3 | 8
2 | OC(Cn1cncn1)(Cn1cncn1)c1ccc(F)cc1F [FLUCONAZOLE] | 21 | 10 | – | – | 17 | 14 | – | – | 13 | – | – | 15 | 22 | – | 20 | – | – | 11 | –
3 | CCOC(=O)C1=C(C)NC(C)=C(C(=O)OCC)C1c1c[nH]nc1-c1cc(Cl)sc1Cl | 2 | 3 | 8 | 16 | 5 | 2 | 9 | 10 | 4 | 32 | 13 | 2 | 5 | 8 | 2 | 12 | 15 | 3 | 10
4 | COC(=O)C1=C(C)NC(C)=C(C(=O)OC)C1c1c[nH]nc1-c1ccc(SC)cc1 | 0 | 0 | 2 | 4 | 0 | 0 | 3 | 3 | 0 | 32.2 | 6 | 0 | 0 | 1 | 0 | 4 | 6 | 0 | 2
5 | CCOC(=O)C1=C(C)NC(C)=C(C(=O)OCC)C1c1c[nH]nc1-c1ccc(OC)cc1 | 1 | 0 | 6 | 12 | 3 | 0 | 8 | 5 | 2 | 30.3 | 13 | 2 | 3 | 5 | 2 | 7 | 10 | 1 | 8
6 | COC(=O)C1=C(C)NC(C)=C(C(=O)OC)C1c1c[nH]nc1-c1cc(Cl)sc1Cl | 2 | 0 | 4 | 10 | 4 | 1 | 8 | 1 | 3 | 30.3 | 10 | 2 | 3 | 5 | 0 | 3 | 7 | 2 | 7
7 | COC(=O)C1=C(C)NC(C)=C(C(=O)OC)C1c1c[nH]nc1-c1ccc(-c2ccccc2)cc1 | 0 | 2 | 5 | 13 | 3 | 0 | 7 | 7 | 5 | 25.3 | 9 | 2 | 0 | 8 | 0 | 8 | 10 | 4 | 10
8 | CN[C@@H]1[C@H](O[C@H]2[C@H](O[C@H]3[C@H](O)[C@@H](O)[C@H](N=C(N)N)[C@@H](O)[C@@H]3N=C(N)N)O[C@@H](C)[C@]2(O)C=O)O[C@@H](CO)[C@H](O)[C@H]1O [STREPTOMYCIN] | – | – | 9 | 16 | – | – | 10 | 11 | – | – | 15 | – | – | 8 | – | 13 | 16 | – | 10
9 | COC(=O)C1=C(C)NC(C)=C(C(=O)OC)C1c1c[nH]nc1-c1ccc(OC)cc1 | 0 | 0 | 2 | 7 | 0 | 0 | 4 | 2 | 0 | 30.2 | 6 | 0 | 0 | 2 | 0 | 4 | 7 | 0 | 4
10 | COC(=O)C1=C(C)NC(C)=C(C(=O)OC)C1c1c[nH]nc1-c1ccc(Cl)cc1Cl | 0 | 0 | 2 | 6 | 5 | 0 | 3 | 2 | 3 | 35.2 | 6 | 1 | 3 | 2 | 0 | 4 | 8 | 2 | 3
11 | Cc1cc(C(C)(C)C)c(O)c(C(C)(C)C)c1 | – | – | – | – | – | – | – | – | – | 72.4 | – | – | – | – | – | – | – | – | –
12 | CCOC(=O)C1=C(C)NC(C)=C(C(=O)OCC)C1c1c[nH]nc1-c1ccc(Cl)cc1Cl | 1 | 2 | 5 | 6 | 4 | 1 | 7 | 7 | 3 | 29.2 | 11 | 2 | 4 | 2 | 1 | 9 | 12 | 2 | 4
